Test results reported in publication PMC3644109 (Nature Communications, 2013).

How the values were obtained:
AtALMT9 [1] = biological target: T1, AtALMT9 (Arabidopsis thaliana, UniProt Q9LS46); assay: patch clamp of excised cytosolic-side-out vacuolar patches, chloride current; format: biochemical; conditions: activator, not permeant, -120 mV, chloride bath, pH 7.5
T1 sequence (Q9LS46 1-598): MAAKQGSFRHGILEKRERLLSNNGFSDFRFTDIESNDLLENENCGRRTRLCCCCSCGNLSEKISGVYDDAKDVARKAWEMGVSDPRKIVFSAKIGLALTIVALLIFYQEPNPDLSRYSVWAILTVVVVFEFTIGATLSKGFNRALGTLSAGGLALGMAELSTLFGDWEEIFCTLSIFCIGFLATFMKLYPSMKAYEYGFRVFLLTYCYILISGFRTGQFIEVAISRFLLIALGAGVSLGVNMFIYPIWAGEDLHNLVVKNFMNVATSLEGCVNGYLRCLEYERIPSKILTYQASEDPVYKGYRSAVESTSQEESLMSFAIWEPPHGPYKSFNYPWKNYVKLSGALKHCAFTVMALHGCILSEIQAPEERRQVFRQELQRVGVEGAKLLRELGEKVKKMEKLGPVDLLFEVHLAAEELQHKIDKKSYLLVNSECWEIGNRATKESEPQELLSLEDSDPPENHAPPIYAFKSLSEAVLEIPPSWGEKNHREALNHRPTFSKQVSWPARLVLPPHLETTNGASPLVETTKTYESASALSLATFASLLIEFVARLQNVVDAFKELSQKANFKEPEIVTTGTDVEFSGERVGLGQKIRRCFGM

AtALMT9 [2] = biological target: T1, AtALMT9; assay: patch clamp of excised cytosolic-side-out vacuolar patches, chloride current; format: biochemical; conditions: activator; 1 mM cytosolic; 100 mM chloride bath, pH 7.5
Summary of the method: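 Vacuoles came from transiently transformed N. benthamiana leaves expressing the channel (2–3 days post-agroinfiltration) and were released from mesophyll protoplasts by EDTA and mild osmotic shock. Excised cytosolic-side-out patches (seal >2 GΩ) were held in symmetrical chloride: pipette 100 mM HCl pH 6, bath 100 mM HCl, 3 mM MgCl₂, 0.1 mM CaCl₂ pH 7.5. Test compound was perfused on the cytosolic side. Steady currents were compared at -120 mV, before versus after.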

AtALMT9 [3] = biological target: T1, AtALMT9; assay: patch clamp of excised cytosolic-side-out vacuolar patches, Hill fit; format: cell-based
[4] = substrate: O=C(O)C[C@H](O)C(=O)O; assay: cells, lysate or membranes; conditions: malate transport into vacuole

Molecule: O=C(O)c1cccc(C(=O)O)c1 [isophtalate]
- fold increase of chloride current (AtALMT9 [1]): 2.1±0.1 fold

Molecule: O=C(O)/C=C/C(=O)O [fumarate]
- fold increase of chloride current at 1 mM (AtALMT9 [2]): 5.7±0.4 fold

Molecule: O=C(O)C[C@H](O)C(=O)O [malate]
- EC50 (AtALMT9 [3]): 300 µM

Molecule: O=C(O)CC(=O)C(=O)O [oxaloacetate]
- fold increase of chloride current at 1 mM (AtALMT9 [2]): 2.0±0.2 fold

B1: AtALMT9 (Arabidopsis thaliana) (protein)
chain: T1 sequence (Q9LS46 1-598)
- Km [4]: 27 mM
